Experimental data taken from ChEMBL document CHEMBL1156507, “The M18 aspartyl aminopeptidase of the human malaria parasite Plasmodium falciparum” (J Biol Chem, 2007).

system: not listed separately; test: Binding affinity against recombinant Plasmodium falciparum D10 M18AAP
How it was run: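 Recombinant His6-tagged PfM18AAP was expressed in baculovirus-infected Sf9 cells and purified on Ni-NTA-agarose. Enzyme (60 nM) was preincubated 30 min in 50 mM Tris-HCl, pH 7.5, then added to the fluorogenic substrate H-Asp-NHMec. Initial hydrolysis rates were read by fluorescence (ex 370 nm, em 460 nm) with inhibitor present.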

SMILES	Ki
NC(CCC(=O)O)P(=O)(O)c1ccccc1 (centres undefined)	> 2000 µM
CC(CP(=O)(O)C(N)CCC(=O)O)C(=O)O (centres undefined)	42.7 µM
N[C@@H](CCC(=O)O)P(=O)(O)O	0.34 µM
NC(CCP(=O)(O)O)P(=O)(O)O (centres undefined)	4.4 µM
CC(CP(=O)(O)C(N)CC(=O)O)C(=O)O (centres undefined)	183 µM
CP(=O)(O)C(N)CC(=O)O (centres undefined)	395 µM
NC(CC(=O)O)P(=O)(O)O (centres undefined)	27 µM
NC(CCCC(=O)O)P(=O)(O)O (centres undefined)	105 µM

system: Plasmodium falciparum; test: Binding affinity against recombinant Plasmodium falciparum D10 M18AAP at 1.83 mM
How it was run: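 Phosphonic/phosphinic amino-acid analogues and phosphinate dipeptides tested on rPfM18AAP in the fluorogenic assay: initial rate of H-Asp-NHMec hydrolysis (ex 370/em 460 nm) at pH 7.5, enzyme preincubated 30 min in 50 mM Tris-HCl; inhibited rates compared with an enzyme-plus-substrate control.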

Activity	SMILES
20%	NC(CCC(=O)O)P(=O)(O)c1ccccc1 (centres undefined)
